Screens deposited in PubChem by Broad Institute.
The list is not random: actives were taken first. Their share in the collection is about 2.1%.
EWS-Fli inh: EWS/Fli-driven NR0B1 reporter inhibitors, primary screen, A673 cells, NR0B1 luciferase, luminescence, MLPCN library | viability-normalised | inhibition, % at 12.6 µM | hit rate 0.67% among 350,000 | AID 651661, 2012;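 active = mean inhibition of at least 50% after viability correction, with every replicate also passing that limit; inconclusive = mean reaches 50% but only one of two replicates passes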;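 also: firefly luciferase signal divided by Alamar Blue viability fluorescence both relative to DMSO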
PAX8 inh HTS: inhibitors of PAX8-driven TPO luciferase reporter, primary screen, RMG-I cells, single concentration; SteadyGlo, 24 h; inhibition, % at 12.6 µM; hit rate 1.2% among 360,000;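 active = mean replicate inhibition at least 60% with every replicate also reaching 60%; inconclusive = only one of the two criteria is met; inactive = mean below 60% and not all replicates reaching 60%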;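 also: luciferase light reporting Pax8 driven TPO promoter activity; plate controls were median of neutral control wells for no effect and mitoxantrone controls for full effect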
INS-1E GSIS act: GLuc luminescence reporter in INS-1E cells, primary screen for activators of glucose-dependent secretion of insulin | AID 743287, 2014 | hit rate 0.61% among 370,000 | INS-1E GLuc reporter insulin secretion, 2-3 h | activation, % at 16.6 µM;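 active = lowest replicate activation of at least 40%, so every replicate reaches that level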;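 also: 0% = median of neutral control wells and 100% = median of IBMX positive control wells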
AF4-AF9 inh: inhibitors of AF4 peptide binding to AF9, primary screen, biochemical, AlphaScreen, biotin-AF4 peptide, FLAG-AF9, single point | Protein AF-9 (Homo sapiens), P42568 | inhibition, % at 10 µM | hit rate 0.47% among 350,000 | AID 651704, 2012;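 active = every replicate reaching a set inhibition limit, whatever the replicate mean, cut at about 25% in these data; inconclusive = mean inhibition reaches that limit but some replicates miss it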;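 also: 0% = plate neutral control median and 100% = total signal loss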
Target sequence (P42568 whole entry, looked up): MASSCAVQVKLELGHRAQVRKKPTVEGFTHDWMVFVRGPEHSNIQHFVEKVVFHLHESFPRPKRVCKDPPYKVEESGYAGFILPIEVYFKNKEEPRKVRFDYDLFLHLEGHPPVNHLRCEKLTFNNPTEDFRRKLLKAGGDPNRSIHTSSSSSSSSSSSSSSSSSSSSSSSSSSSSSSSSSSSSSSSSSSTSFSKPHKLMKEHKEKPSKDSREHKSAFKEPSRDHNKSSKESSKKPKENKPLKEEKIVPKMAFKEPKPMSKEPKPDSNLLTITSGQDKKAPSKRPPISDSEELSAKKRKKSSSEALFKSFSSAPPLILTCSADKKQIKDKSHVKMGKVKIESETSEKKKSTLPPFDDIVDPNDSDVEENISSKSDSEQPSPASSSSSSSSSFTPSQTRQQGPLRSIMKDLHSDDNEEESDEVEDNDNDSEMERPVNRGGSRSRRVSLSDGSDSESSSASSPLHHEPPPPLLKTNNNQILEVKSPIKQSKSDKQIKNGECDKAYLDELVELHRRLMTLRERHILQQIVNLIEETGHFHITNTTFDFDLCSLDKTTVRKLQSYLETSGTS
PGC1a acetyl inh: inhibitors of PGC1a acetylation signal, primary screen, cell-based, U2OS, AlphaScreen, inhibitor mode; inhibition, % at 15.6 µM; AID 651687, 2012; hit rate 0.17% among 350,000; AlphaScreen anti-acetyl-lysine; with virally co-expressed GCN5 acetyltransferase;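 active = every replicate shows inhibition of at least 40%; inconclusive = mean inhibition at least 40% but some replicate below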;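 also: 0% = neutral control wells and 100% = positive control wells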
XiGFP reactiv: activators of inactive X chromosome reactivation, primary screen, imaging, XiGFP fibroblasts, GFP high-content imaging, set 2 | activation, % at 7.58 µM | hit rate 0.055% among 360,000 | XiGFP mouse fibroblasts, % GFP-positive cells imaging, 3 d; cells co-treated with 5-aza-dC sensitizer; scaled so ellipticine positive control = 100%;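 active = mean normalized replicate activation at least 10% and every replicate at or above 10%; inconclusive = only one of the two criteria met; inactive = mean below 10% and not all replicates reach 10%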;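 also: 0% = median of on-plate neutral control wells and 100% = ellipticine 6 µM median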
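System: XiGFP fibroblasts, SV40-immortalized. Medium: DMEM plus 5-aza-dC sensitizer. Doses: single point. Timing: 3 d treatment, 15 min room-temperature fixation. Control set: ellipticine 6 µM.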
DNA binding: DNA binders by acridine orange displacement, dose response, counter-screen for EWS/Fli inhibitor project, biochemical, fluorescence polarization, cherry-pick. shares compounds with EWS-Fli inh. salmon sperm DNA acridine orange fluorescence polarization. AC35, µM (series often up to 68 µM), for inactives: top-dose activity change, negative = DNA binding. hit rate 2% among 640. AID 720586, 2013;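 active = fitted curve reaches a 35% signal fall AC35 below twice the sample's top valid tested dose, actives reach about 48 µM in these data; inactive = the rest, including activity in the rising direction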;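 also: lower polarization ratio signals compound binding to DNA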
COX5a expr inh: inhibitors of PGC-1a-driven COX5a expression, dose response, cell-based, C2C12 myotubes, RT-qPCR, cherry-picked samples; C2C12 myotubes PGC-1a adenovirus; maximal activity, %; 45 tested, under 10 active; AID 743461, 2014; shares compounds with PGC1a acetyl inh;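 active = fitted dose curve reaching 40% activity at or below the highest valid dose tested; inconclusive = flat fit between 30% and 70%, or an unusable fit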
AID743468: change in PGC-1a target gene PDK4 expression, dose response, C2C12 myotubes, RT-qPCR, cherry-pick | shares compounds with PGC1a acetyl inh | PGC-1a adenovirus, PDK4 mRNA qPCR | 45 tested, under 10 active | PDK4 expression increase, % at 19.5 µM;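 active = fitted curve reaching a 40% PDK4 expression rise at or below the top valid tested dose; inconclusive = no clear call, values can overlap the other calls; inactive = the rest, including shifts the wrong way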
Alpha interfer: AlphaScreen signal interference counter-screen, dose response, artefact control, biochemical, cherry-picked samples, luminescence | shares compounds with AF4-AF9 inh | AC50, µM (highest dose often 12 µM), for inactives: at the top dose activity change, negative = inhibition | hit rate 45% among 530 | AID 720494, 2013; cut-off not given, nearly all actives have AC50 up to about 14 µM
Starred values were filed as active, the others as inactive; ? = inconclusive; . = not tested or not shown.

SMILES	EWS-Fli inh	PAX8 inh HTS	INS-1E GSIS act	AF4-AF9 inh	PGC1a acetyl inh	XiGFP reactiv	others
CN(C)c1ccc(N=Nc2ccccc2Br)cc1	53*	-19	-10	35*	.	0	DNA binding=-5%;Alpha interfer=12µM*
O=C(NCC1CC1)[C@@H]1[C@@H](CO)[C@@H]2Cn3c(cccc3=O)[C@@H]2N1C(=O)Nc1ccccc1	8	.	12	1	.	1
O=C1C(=O)N(CCS(=O)(=O)c2ccccc2)c2ccc(Cl)cc21	57*	20	-15	4	.	0	DNA binding=-9%
C[C@H](CO)N1C[C@H](C)[C@@H](CN(C)C(=O)C2CCCCC2)Oc2cc(C#Cc3ccncc3)ccc2S1(=O)=O	5	34	-20	3	?	-1	COX5a expr inh=-21;AID743468=-2
C[C@H]1CN([C@@H](C)CO)C(=O)c2cc(N(C)C)ccc2O[C@@H]1CN(C)Cc1ccc(C(=O)Nc2ccccc2N)cc1	65*	59	10	11	-22	-1	DNA binding=-3%
COc1ccccc1-c1ccc([C@@H]2[C@@H]3CN(S(=O)(=O)c4ccc(-c5ccccc5)cc4)C[C@H]2N3)cc1	-3	107*	33	-6	-56	1	COX5a expr inh=-34;AID743468=-44
Cc1nc2ccccn2c1C(=O)/C=C/c1ccc(F)cc1	.	.	.	.	?	.	COX5a expr inh=-23;AID743468=6
CCN1CCN(Cc2ccc(NC(=O)c3cc(NC(=O)c4cncc(-c5ccc(C#N)cc5)c4)cc(OC)c3)cc2C(F)(F)F)CC1	48	108*	23	5	86*	1	COX5a expr inh=-46;AID743468=1
COc1ccc(S(=O)(=O)N[C@H]2CC[C@H](CC(=O)NCCc3ccccc3)O[C@@H]2CO)cc1	-6	3	12	-1	-3	0
CN=c1scc(-c2cccs2)n1/N=C/c1ccccc1O	93*	118*	-1	31*	.	0	DNA binding=-7%;Alpha interfer=-23%
C[C@H]1CN([C@@H](C)CO)C(=O)Cc2cc(NC(=O)Nc3ccc4c(c3)OCO4)ccc2O[C@H]1CN(C)Cc1ccc(-c2ccccc2)cc1	0	-5	-5	1	-7	-1
CCOC(=O)Cc1csc(NC(=S)NC(=O)c2ccc(C)cc2)n1	82*	44	5	0	.	0	DNA binding=0%
CC(C)/C=C1\CC/C(=C\c2ccc(N(C)C)cc2)C1=O	-83	32	.	0	.	0
O=C(CC1CC1)N1[C@@H](CO)[C@H](c2ccccc2)C12CN(Cc1ccncc1)C2	-5	.	-14	-2	.	0
C[C@@H]1CN([C@@H](C)CO)C(=O)c2cccc(NC(=O)Nc3ccc(C(F)(F)F)cc3)c2O[C@@H]1CN(C)C(=O)Nc1ccc(C(F)(F)F)cc1	-1	46	-12	0	8	0
Cc1nc(Nc2ccc(S(N)(=O)=O)cc2)sc1C(=O)Nc1ccccc1	0	43	-16	3	?	4	COX5a expr inh=-26;AID743468=-8
C[C@H]1CN([C@@H](C)CO)C(=O)Cc2cc(NC(=O)Cc3ccccc3)ccc2O[C@H]1CN(C)Cc1ccc(-c2ccccc2)cc1	21	-3	-6	3	-12	0
CCCNc1c(NS(=O)(=O)c2ccc(C(C)(C)C)cc2)c(=O)oc2ccccc12	1	-12	-3	0	-8	0
COCC#Cc1ccc([C@H]2[C@H]3CN(C(=O)Nc4cc(F)ccc4F)CC(=O)N3[C@H]2CO)cc1	.	.	3	.	.	0
O=C(O)c1ccc(N/N=C/c2ccc3nccnc3c2)cc1	84*	119*	35	7	21	0	DNA binding=-4%
O=c1cc(CSc2ccccn2)[nH]c(=O)[nH]1	.	.	8	.	?	.	COX5a expr inh=-27;AID743468=-6
CC(C)NC(=O)Nc1ccc2c(c1)CC(=O)N(C)C[C@H](C)[C@H](CN(C)C(=O)OC(C)(C)C)O2	.	.	-5	.	.	0
COC(=O)C[C@H]1CC[C@H]2[C@@H](COc3ccc(NC(=O)Nc4cccc(Cl)c4)cc3C(=O)N2C)O1	60*	23	-8	4	7	0	DNA binding=5%
Cc1cc2c(c(/C=C/C(=O)c3ccccc3)c1)OC1(C=C2)Oc2ccccc2C(=O)N1C (centres undefined)	43	11	-1	6	50*	1	COX5a expr inh=-44;AID743468=-53
CC(=O)Nc1cccc(/C(C)=N/NC(=S)NC(C)C)c1	-20	-10	-4	2	7	0
SMILES	EWS-Fli inh	PAX8 inh HTS	INS-1E GSIS act	AF4-AF9 inh	PGC1a acetyl inh	XiGFP reactiv	others
CC(=O)N1[C@H](C(=O)NCc2ccccc2)[C@@H](CO)[C@@H]2Cn3c(cccc3=O)[C@@H]21	.	-15	7	-2	-8	1
COc1ccc(CN2CCC(N(CCc3ccccc3)Cc3ccccc3)CC2)c(OC)c1	28	29	122	30*	.	0	Alpha interfer=-21%
COCCn1c(-c2ccc(SC)cc2)nc2c1c(=O)[nH]c(=O)n2CC(C)C	-26	22	4	2	.	0
C[C@H]1CN([C@@H](C)CO)S(=O)(=O)c2ccc(C3=CCCCC3)cc2O[C@@H]1CN(C)C(=O)c1ccc(F)cc1	23	1	-12	9	-6	0
Cc1ccc(OCCC(=O)OCC(=O)Nc2ccc(C)c(S(=O)(=O)N3CCOCC3)c2)cc1	8	-9	-36	-2	.	0
C(=N\Nc1nc2ccccc2[nH]1)/c1ccccn1	70*	62*	4	14	.	0	DNA binding=0%
C[C@@H]1CN([C@H](C)CO)C(=O)c2ccccc2-c2ccccc2CO[C@@H]1CN(C)Cc1cccc2c1OCCCO2	.	.	4	.	.	0
CC1=C(Cl)C2=NS(=O)(=O)CCN2C=C1Cl	5	4	13	0	?	?	COX5a expr inh=-23;AID743468=0
OC[C@H]1CC[C@@H]2O[C@H](CCc3ccc(C#CCc4ccccc4)cc3)[C@H](n3cc(-c4ccccc4)nn3)C[C@@H]2O1	-8	18	.	-2	13	.
CCc1ccc(/C=C2\SC(=S)N(CCCC(=O)NCCCN3CCOCC3)C2=O)cc1	85*	62*	41*	4	15	0	DNA binding=0%
COC(=O)[C@]12CCCCC=C1N(Cc1cccc3ccccc13)C(=O)[C@H](CC(=O)N1CCCC1)C2	3	3	-34	4	.	0
COc1cccc(-c2ccc([C@@H]3[C@H](CO)N4C(=O)CN(C(=O)C5CCCC5)C[C@@H]34)cc2)c1	-4	5	-1	3	0	0
